{
  "source": "PubChem BioAssay AID488891",
  "about": "(Broad Institute, 2010)",
  "note": "Active and inactive are the calls of the source.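 The calls were made as follows: active = compounds raising caspase signal with a fitted AC50 no higher than the top valid dose tested; inconclusive = flat fit at partial mid-level activity, or unreliable fit; inactive = the rest.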",
  "data": [
    {"tested_on": "not listed separately", "assay": "apoptosis induction, Flag-A1-IRES-BIM fibroblasts – cell-based, alternate A1 construct, Caspase-Glo luminescence, dry powder, A1 inhibitor project, dose response (AID 488891)", "settings": "MEF Flag-A1-IRES-BIM, caspase-Glo luminescence, 3 h; at 150 µM (top of the series)", "how_it_was_run": "(§1)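 Assay system: mouse embryonic fibroblasts primed with Flag-A1-IRES-BIM construct; Amount: 2500 cells/well; Doses: compound dose-response series, pin-transferred on day 2; Timing: 3 h compound exposure at 37 °C, then 1 h CaspaseGlo; Technique: luminescence with CaspaseGlo reagent; Measure: caspase activation.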", "values": [
      {"smiles": "C=C1[C@@H](C)[C@H]2[C@H](Cc3ccccc3)NC(=O)[C@]23[C@H](OC(C)=O)/C=C/[C@](C)(O)C(=O)[C@@H](C)C/C=C/[C@H]3[C@@H]1O", "caspase activation": "1.11% (inactive)"},
      {"smiles": "COc1cc(/C=C(/C#N)c2nc3ccccc3[nH]2)ccc1OCC(=O)Nc1ccccc1C(C)C", "caspase activation": "0.299% (inactive)"},
      {"smiles": "CC(=O)OC(C)(C)/C=C/C(=O)[C@](C)(O)C1[C@H](O)C[C@@]2(C)C3CC=C4C(C[C@H](O)C(=O)C4(C)C)[C@]3(C)C(=O)C[C@]12C", "note": "(stereo not given in full)", "caspase activation": "3.76% (inactive)"}
    ]},
    {"tested_on": "MEF Flag-A1-IRES-BIM, caspase-Glo luminescence, 3 h", "assay": "apoptosis induction, Flag-A1-IRES-BIM fibroblasts – cell-based, alternate A1 construct, Caspase-Glo luminescence, dry powder, A1 inhibitor project, dose response (AID 488891)", "settings": "not given", "how_it_was_run": "as §1", "values": [
      {"smiles": "Cc1cccc(NC(=O)/C(C#N)=C/c2cn(CC(=O)NCc3ccco3)c3ccccc23)c1", "AC50": "3.76 µM"},
      {"smiles": "O=C(CCl)N=c1sccn1Cc1ccccc1Cl", "AC50": "1.28 µM"},
      {"smiles": "COc1ccc(N(C(=O)CCl)C(C(=O)NCCc2ccccc2)c2cccs2)cc1Cl", "note": "(stereo not given)", "AC50": "9.36 µM"},
      {"smiles": "CCOC(=O)CSC1=N/C(=C/c2ccc(-n3cncn3)cc2)C(=O)N1C(C)=O", "AC50": "11.1 µM"},
      {"smiles": "Cc1ccc(CS(=O)(=O)c2ncc(Cl)c(C(=O)Nc3nnc(C(C)C)s3)n2)cc1", "AC50": "5.49 µM"},
      {"smiles": "O=C(Oc1cccc(/C=N/Nc2nc(Nc3ccccc3)nc(N3CCOCC3)n2)c1)c1ccco1", "AC50": "8.01 µM"},
      {"smiles": "COc1cccc(C(=O)C(C#N)=C(SC)SC)c1", "AC50": "1.64 µM"},
      {"smiles": "CC(=O)N[C@H]1[C@H](O[C@H]2CC[C@@]3(C)C(CC[C@]4(C)C3CC=C3[C@@H]5CC(C)(C)CC[C@]5(C(=O)OC5OCC(O)C(O)C5O)C(O)C[C@]34C)C2(C)C)O[C@H](COC2OCC(O)C(OC3OCC(O)C(O)C3O)C2O)[C@@H](O[C@@H]2O[C@@H](C)[C@H](O)[C@@H](O)[C@H]2O[C@@H]2O[C@@H](C)[C@H](O)[C@@H](O)[C@H]2O)[C@@H]1O", "note": "(stereo not given in full)", "AC50": "7.88 µM"},
      {"smiles": "CCc1nnc(NC(=O)c2nc(S(=O)(=O)Cc3ccccc3)ncc2Cl)s1", "AC50": "11.6 µM"},
      {"smiles": "Cc1cccc(CS(=O)(=O)c2ncc(Cl)c(C(=O)Nc3nnc(C(C)C)s3)n2)c1", "AC50": "12 µM"},
      {"smiles": "CC(C)(C)n1nc(-c2ccc(Cl)cc2)c2c(N)ncnc21", "AC50": "> 150 µM (inactive)"},
      {"smiles": "Nc1nc(F)nc2c1ncn2[C@@H]1O[C@H](CO)[C@@H](O)[C@H]1O", "AC50": "1.5 µM"},
      {"smiles": "CCSc1nnc(NC(=O)c2nc(S(=O)(=O)Cc3ccc(F)cc3)ncc2Cl)s1", "AC50": "13.1 µM"},
      {"smiles": "CCc1cc2c(=O)c(-c3cnn(-c4ccccc4)c3)c(C)oc2cc1OCC(=O)Nc1cccc(C)c1", "AC50": "5.29 µM"},
      {"smiles": "Cc1c(C=O)c(C=O)c(C)n1Cc1ccccc1", "AC50": "12.9 µM"},
      {"smiles": "Cc1cc(C(=O)CCl)c(C)n1CCc1ccc(Cl)cc1", "AC50": "9 µM"},
      {"smiles": "Cc1c(CCOC(=O)c2ccc(N3CCOCC3)c([N+](=O)[O-])c2)sc[n+]1CC#N", "AC50": "14.2 µM"},
      {"smiles": "Cc1ccc(Sc2c([N+](=O)[O-])c(=O)n(C)c3ccccc23)cc1", "AC50": "13.4 µM"},
      {"smiles": "COc1cc(CN2CCN(c3cc(C)ccc3C)CC2)ccc1O", "AC50": "7.24 µM"},
      {"smiles": "C/C1=C/C(=O)O[C@@H]2C[C@@H](CC[C@H](C)/C=C\\CC1)O[C@@](O)(C1CSC(=O)N1)C2", "note": "(stereo not given in full)", "AC50": "0.607 µM"},
      {"smiles": "Cn1c(=NC(=O)CCl)sc2ccccc21", "AC50": "3.46 µM"},
      {"smiles": "C=C1[C@@H](C)[C@H]2[C@H](Cc3ccccc3)NC(=O)[C@]23OC(=O)/C=C\\[C@H](O)CCC[C@@H](C)C/C=C/[C@H]3[C@@H]1O", "AC50": "6.46 µM"}
    ]}
  ]
}
